ChEMBL document CHEMBL4130603, “Anti-inflammatory Grayanane Diterpenoids from the Leaves of Rhododendron molle” (J Nat Prod, 2018)

Assays:
[1] = Cytotoxicity against mouse RAW264.7 cells assessed as survival rate at 200 uM measured in absence of LPS by MTT assay relative to control; assay type: cell-based; conditions: read-out: Survival
Procedure, shortened: (§1)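 RAW 264.7 mouse macrophages treated with compound at 200 μM, with or without 1 μg/mL LPS. Viability read by MTT and expressed as survival rate (%). Values are means ± SD, n = 3.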

[2] = system: RAW264.7; test: Antiinflammatory activity in mouse RAW264.7 cells assessed as inhibition of LPS-induced nitric oxide production at 40 uM by griess assay relative to control; assay type: functional
Procedure, shortened: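 LPS-stimulated RAW 264.7 mouse macrophages; nitric oxide production measured; single-concentration screen of inhibition relative to control. Dexamethasone as positive control.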

[3] = system: RAW264.7; test: Antiinflammatory activity in mouse RAW264.7 cells assessed as inhibition of LPS-induced nitric oxide production by griess assay; assay type: functional, cell-based
Procedure, shortened: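 RAW 264.7 mouse macrophages induced with LPS; NO production measured over five test concentrations to derive IC50; means ± SD, n = 3; dexamethasone positive control.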

[4] = Cytotoxicity against mouse RAW264.7 cells assessed as survival rate at 200 uM measured in presence of LPS by MTT assay relative to control; assay type: cell-based; conditions: read-out: Survival; procedure, shortened: as §1
[5] = system: RAW264.7; test: Cytotoxicity against mouse RAW264.7 cells at 200 uM measured in presence of LPS by MTT assay; assay type: cell-based; conditions: raw264.7, 200 µM
Procedure, shortened: (§2)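 MTT viability of RAW 264.7 mouse macrophages exposed to compound at 200 μM, with or without 1 μg/mL LPS; reported as cell survival rate (%).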

[6] = system: RAW264.7; test: Cytotoxicity against mouse RAW264.7 cells at 200 uM measured in absence of LPS by MTT assay; assay type: cell-based; conditions: raw264.7, 200 µM; procedure, shortened: as §2

In the case of `CC(=O)O[C@@H]1C[C@]23C[C@@](C)(OC(C)=O)[C@H](CC[C@H]2[C@@](C)(O)[C@@H]2[C@@H]4O[C@@H]4C(C)(C)[C@@]12O)[C@H]3O`, the viability at 200 µM [1] is reported as 98.9%, the inhibition at 40 µM [2] is reported as greater than 50% and the IC50 [3] is reported as 10.1 µM. For the same compound, the viability at 200 µM [4] was 99.7%.
`CC(=O)O[C@@H]1[C@H]2CC[C@H]3[C@@](C)(O)[C@@H]4[C@@H](O)[C@H](O)C(C)(C)[C@@]4(O)[C@H](OC(C)=O)C[C@@]13C[C@@]2(C)O` showed a viability at 200 µM [1] of 97.4%, an inhibition at 40 µM [2] greater than 50% and an IC50 [3] of 10.3 µM. For the same compound, the viability at 200 µM [4] was 93.9%.
For `CO[C@H]1[C@H](O)C(C)(C)[C@@]2(O)[C@H](O)C[C@]34C[C@@](C)(O)[C@H](CC[C@H]3[C@@](C)(O)[C@H]12)[C@H]4O`, the IC50 [3] was greater than 40 µM, the Activity [5] was “Non-Toxic” and the Activity [6] was “Non-Toxic”.
Work on `CO[C@H]1[C@H](O)C(C)(C)[C@@]2(O)[C@H](OC(C)=O)C[C@]34C[C@@](C)(O)[C@H](CC[C@H]3[C@@](C)(O)[C@H]12)[C@H]4O` yielded a viability at 200 µM [1] of 98.3%, an inhibition at 40 µM [2] greater than 50% and an IC50 [3] of 4.6 µM. It also gave a viability at 200 µM [4] of 97.3%.
With `C=C1[C@@H]2CC[C@@H]3C[C@@]2(C[C@@H](O)[C@@]2(O)[C@H]1C[C@H](O)[C@]2(C)CO)C[C@@]3(C)O` the IC50 [3] was greater than 40 µM, the Activity [5] was “Non-Toxic” and the Activity [6] was “Non-Toxic”.
For `C=C1[C@@H]2[C@@H](OC)[C@H](O)C(C)(C)[C@@]2(O)[C@H](OC(C)=O)C[C@]23C[C@@](C)(O)[C@H](CC[C@@H]12)[C@H]3O`, the IC50 [3] was greater than 40 µM, the Activity [5] was “Non-Toxic” and the Activity [6] was “Non-Toxic”.
With `CC(=O)O[C@@H]1C[C@@]23C[C@]4(C)O[C@@H](C[C@@H]4[C@H]2O)[C@H]3[C@@](C)(O)C2[C@@H]3O[C@@H]3C(C)(C)[C@]21O` (stereo partly specified) the IC50 [3] was greater than 40 µM, the Activity [5] was “Non-Toxic” and the Activity [6] was “Non-Toxic”.
In the case of `CO[C@H]1[C@H](O)C(C)(C)[C@@]2(O)[C@H](OC(C)=O)C[C@]34C[C@@](C)(O)[C@H](CC[C@H]3[C@@](C)(O)[C@H]12)[C@H]4O[C@H]1[C@H](O)C(C)(C)[C@@]2(O)[C@H](OC(C)=O)C[C@]34C[C@@](C)(O)[C@H](CC[C@H]3[C@@](C)(O)[C@H]12)[C@H]4O`, the IC50 [3] is reported as greater than 40 µM, the Activity [5] is reported as “Non-Toxic” and the Activity [6] is reported as “Non-Toxic”.
With `CC1(C)[C@@H](O)[C@H](O)[C@H]2[C@](C)(O)[C@@H]3CC[C@@H]4[C@@H](O)[C@@]3(C[C@@H](O)[C@@]21O)C[C@@]4(C)O` the viability at 200 µM [1] was 97%, the inhibition at 40 µM [2] was greater than 50% and the IC50 [3] was 8 µM. It also gave a viability at 200 µM [4] of 90.4%.
With `CC1(C)[C@H]2O[C@H]2[C@H]2[C@](C)(O)[C@@H]3CC[C@@H]4[C@@H](O)[C@@]3(C[C@@H](O)[C@@]21O)C[C@@]4(C)O` the viability at 200 µM [1] was 96.5%, the inhibition at 40 µM [2] was greater than 50% and the IC50 [3] was 7 µM. For the same compound, the viability at 200 µM [4] was 98.4%.
In the case of `CC(=O)O[C@@H]1C[C@]23C=C(C)[C@H](CC[C@H]2[C@@](C)(O)[C@@H]2[C@@H]4O[C@@H]4C(C)(C)[C@@]12O)[C@H]3O`, the IC50 [3] is reported as greater than 40 µM, the Activity [5] is reported as “Non-Toxic” and the Activity [6] is reported as “Non-Toxic”.
In the case of `CC(=O)O[C@@H]1C[C@]23C[C@@](C)(O)[C@H](CC[C@H]2[C@@](C)(O)[C@@H]2[C@@H](Cl)[C@H](O)C(C)(C)[C@@]12O)[C@H]3O`, the viability at 200 µM [1] is reported as 99.3%, the inhibition at 40 µM [2] is reported as greater than 50% and the IC50 [3] is reported as 5.8 µM. The viability at 200 µM [4] was 95.2%.
In the case of `C=C1[C@@H]2CC[C@@H]3[C@@H](O)[C@@]2(C[C@@H](O)[C@@]2(O)[C@H]1C[C@H](O)C2(C)C)C[C@@]3(C)O`, the IC50 [3] is reported as greater than 40 µM, the Activity [5] is reported as “Non-Toxic” and the Activity [6] is reported as “Non-Toxic”.
In the case of `C=C1[C@@H]2CC[C@@H]3C[C@@]2(C[C@@H](OC(C)=O)[C@@]2(O)[C@H]1C[C@H](O)C2(C)C)C[C@@]3(C)O`, the IC50 [3] is reported as greater than 40 µM, the Activity [5] is reported as “Non-Toxic” and the Activity [6] is reported as “Non-Toxic”.
With `C=C1[C@@H]2[C@@H](OC)[C@H](O)C(C)(C)[C@@]2(O)[C@H](O)C[C@]23C[C@@](C)(O)[C@H](CC[C@@H]12)[C@H]3O` the IC50 [3] was greater than 40 µM, the Activity [5] was “Non-Toxic” and the Activity [6] was “Non-Toxic”.
Work on `C=C1[C@@H]2[C@@H](O)[C@H](O)C(C)(C)[C@@]2(O)[C@H](O)C[C@]23C[C@@](C)(O)[C@H](CC[C@@H]12)[C@H]3O` yielded a viability at 200 µM [1] of 98.1%, an inhibition at 40 µM [2] greater than 50% and an IC50 [3] of 8.1 µM. The viability at 200 µM [4] was 97.5%.
With `C[C@@H]1C[C@H]2[C@@H]3CCC4=CC(=O)C=C[C@]4(C)[C@@]3(F)[C@@H](O)C[C@]2(C)[C@@]1(O)C(=O)CO` [DEXAMETHASONE] the viability at 200 µM [1] was 97.7%, the IC50 [3] was 0.8 µM and the viability at 200 µM [4] was 97.1%.
`CC(=O)O[C@@H]1C[C@]23C[C@@](C)(O)[C@H](CC[C@H]2[C@@](C)(O)[C@@H]2[C@@H]4O[C@@H]4C(C)(C)[C@@]12O)[C@H]3O` showed a viability at 200 µM [1] of 101%, an inhibition at 40 µM [2] greater than 50% and an IC50 [3] of 2.8 µM. It also gave a viability at 200 µM [4] of 93.6%.
With `CO[C@@H]1[C@H]2[C@@H](C)[C@]34CC[C@H]5C(C)=C[C@]3(C[C@@H](OC(C)=O)[C@]2(O4)C(C)(C)[C@H]1O)[C@@H]5O` the IC50 [3] was greater than 40 µM, the Activity [5] was “Non-Toxic” and the Activity [6] was “Non-Toxic”.
Work on `C=C1[C@@H]2[C@@H]3O[C@@H]3C(C)(C)[C@@]2(O)[C@H](O)C[C@]23C[C@@](C)(O)[C@H](CC[C@@H]12)[C@H]3O` yielded a viability at 200 µM [1] of 90.3%, an inhibition at 40 µM [2] greater than 50% and an IC50 [3] of 35.4 µM. It also gave a viability at 200 µM [4] of 92%.
For `C=C1[C@@H]2[C@@H](O)[C@H](O)C(C)(C)[C@@]2(O)[C@H](OC(C)=O)C[C@]23C[C@@](C)(O)[C@H](CC[C@@H]12)[C@H]3O`, the IC50 [3] was greater than 40 µM, the Activity [5] was “Non-Toxic” and the Activity [6] was “Non-Toxic”.
With `CC(=O)O[C@@H]1[C@H]2CC[C@H]3[C@@](C)(O)[C@@H]4[C@@H]5O[C@@H]5C(C)(C)[C@@]4(O)[C@H](O)C[C@@]13C[C@@]2(C)O` the IC50 [3] was greater than 40 µM, the Activity [5] was “Non-Toxic” and the Activity [6] was “Non-Toxic”.
`C=C1[C@@H]2CC[C@@H]3C[C@@]2(C[C@@H](O)[C@@]2(O)[C@H]1C[C@H](O)C2(C)C)C[C@@]3(C)O` showed a viability at 200 µM [1] of 96.4%, an inhibition at 40 µM [2] greater than 50% and an IC50 [3] of 3.5 µM. It also gave a viability at 200 µM [4] of 93.8%.
With `CC(=O)O[C@@H]1C[C@]23C[C@@](C)(O)[C@H](CC[C@H]2[C@@](C)(O)[C@@H]2[C@@H](O)[C@H](O)C(C)(C)[C@@]12O)[C@H]3O` the viability at 200 µM [1] was 98.8%, the inhibition at 40 µM [2] was greater than 50% and the IC50 [3] was 9.3 µM. For the same compound, the viability at 200 µM [4] was 99.8%.
In the case of `C=C1[C@@H]2[C@@H](O)[C@H](O)C(C)(C)[C@@]2(O)[C@H](OC(C)=O)C[C@]23C=C(C)[C@H](CC[C@@H]12)[C@H]3O`, the IC50 [3] is reported as greater than 40 µM, the Activity [5] is reported as “Non-Toxic” and the Activity [6] is reported as “Non-Toxic”.
With `C=C1C[C@@]23C[C@@H](OC(C)=O)[C@@]4(O)[C@@H]([C@@H](O)[C@H](O)C4(C)C)[C@](C)(O)[C@@H]2CC[C@@H]1[C@H]3O` the IC50 [3] was greater than 40 µM, the Activity [5] was “Non-Toxic” and the Activity [6] was “Non-Toxic”.
With `CO[C@H]1[C@H](O)C(C)(C)[C@@]2(O)[C@H](OC(C)=O)C[C@]34C[C@@](C)(O)[C@H](CC[C@H]3[C@@](C)(O)[C@H]12)[C@H]4OC(C)=O` the IC50 [3] was greater than 40 µM, the Activity [5] was “Non-Toxic” and the Activity [6] was “Non-Toxic”.
For `C=C1C[C@@]23C[C@@H](O)[C@@]4(O)C([C@@H]5O[C@@H]5C4(C)C)[C@](C)(O)[C@@H]2CC[C@@H]1[C@H]3O` (stereo partly specified), the IC50 [3] was greater than 40 µM, the Activity [5] was “Non-Toxic” and the Activity [6] was “Non-Toxic”.
With `CC(=O)O[C@@H]1C[C@]23C[C@@](C)(O)[C@H](CC[C@H]2[C@@](C)(O)[C@@H]2C[C@H](O)C(C)(C)[C@@]12O)[C@H]3O` the IC50 [3] was greater than 40 µM, the Activity [5] was “Non-Toxic” and the Activity [6] was “Non-Toxic”.
With `CO[C@@H]1[C@H]2C(C)=C3CC[C@@H]4[C@@H](O)[C@@]3(C[C@@H](OC(C)=O)[C@]2(O)C(C)(C)[C@H]1O)C[C@@]4(C)O` the IC50 [3] was greater than 40 µM, the Activity [5] was “Non-Toxic” and the Activity [6] was “Non-Toxic”.
